# Laboratory results published in ChEMBL document CHEMBL4715736, “Identification of anticancer agents based on the thieno[2,3-b]pyridine and 1H-pyrazole molecular scaffolds” (2016).
# Legend:
# Format in all cases: functional
# Conditions in all cases: read-out: Activity
# [1] = system: NCI-H226; assay: Growth inhibition of human NCI-H226 cells assessed as cell growth at 10 uM incubated for 48 hrs by sulforhodamine B assay relative to control
# Procedure, shortened: (§1)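 Submitted to the NCI Developmental Therapeutics Program for the NCI60 human tumour cell line panel. First screen at a single 10 µM concentration. Read-out is growth relative to untreated control cells set at 100%.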
# [2] = system: SNB-19; assay: Growth inhibition of human SNB-19 cells assessed as cell growth at 10 uM incubated for 48 hrs by sulforhodamine B assay relative to control
# Procedure, shortened: (§2)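 Run by the NCI Developmental Therapeutics Program as part of its 60-line human tumour panel. Each compound tested at a single 10 µM dose. Growth expressed as % relative to untreated control cells (100%).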
# [3] = system: SK-MEL-5; assay: Growth inhibition of human SK-MEL-5 cells assessed as cell growth at 10 uM incubated for 48 hrs by sulforhodamine B assay relative to control; procedure, shortened: as §2
# [4] = system: M14; assay: Growth inhibition of human M14 cells assessed as cell growth at 10 uM incubated for 48 hrs by sulforhodamine B assay relative to control; procedure, shortened: as §1
# [5] = system: COLO 205; assay: Growth inhibition of human COLO 205 cells assessed as cell growth at 10 uM incubated for 48 hrs by sulforhodamine B assay relative to control
# Procedure, shortened: (§3)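 NCI Developmental Therapeutics Program NCI60 panel. Compounds that were active in the 10 µM one-dose screen went on to dose–response testing. Growth at each concentration is expressed relative to untreated control (100%). GI50 (concentration giving 50% of maximal inhibition of proliferation) and TGI (concentration giving total growth inhibition) were derived from the curves.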
# [6] = system: HOP-62; assay: Growth inhibition of human HOP-62 cells assessed as cell growth at 10 uM incubated for 48 hrs by sulforhodamine B assay relative to control; procedure, shortened: as §1
# [7] = system: NCI-H460; assay: Growth inhibition of human NCI-H460 cells assessed as cell growth at 10 uM incubated for 48 hrs by sulforhodamine B assay relative to control; procedure, shortened: as §1
# [8] = system: MDA-MB-231; assay: Growth inhibition of human MDA-MB-231 cells assessed as cell growth at 10 uM incubated for 48 hrs by sulforhodamine B assay relative to control; procedure, shortened: as §1
# [9] = system: HL-60(TB); assay: Growth inhibition of human HL-60(TB) cells assessed as cell growth at 10 uM incubated for 48 hrs by sulforhodamine B assay relative to control
# Procedure, shortened: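 Screened by the NCI Developmental Therapeutics Program on its panel of 60 human tumour cell lines. Compounds were first tested at a single 10 µM dose, and compounds active there went to dose-response curves. Growth is expressed relative to untreated control (100%). GI50 (50% of maximal proliferation inhibition) and TGI (total growth inhibition) were derived from the dose-response data.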
# [10] = system: OVCAR-4; assay: Growth inhibition of human OVCAR-4 cells assessed as cell growth at 10 uM incubated for 48 hrs by sulforhodamine B assay relative to control; procedure, shortened: as §2
# [11] = system: K562; assay: Growth inhibition of human K562 cells assessed as cell growth at 10 uM incubated for 48 hrs by sulforhodamine B assay relative to control; procedure, shortened: as §1
# [12] = system: UO-31; assay: Growth inhibition of human UO-31 cells assessed as cell growth at 10 uM incubated for 48 hrs by sulforhodamine B assay relative to control; procedure, shortened: as §2
# [13] = system: SF-295; assay: Growth inhibition of human SF-295 cells assessed as cell growth at 10 uM incubated for 48 hrs by sulforhodamine B assay relative to control; procedure, shortened: as §2
# [14] = system: SW-620; assay: Growth inhibition of human SW-620 cells assessed as cell growth at 10 uM incubated for 48 hrs by sulforhodamine B assay relative to control; procedure, shortened: as §2
# [15] = system: DU-145; assay: Growth inhibition of human DU-145 cells assessed as cell growth at 10 uM incubated for 48 hrs by sulforhodamine B assay relative to control; procedure, shortened: as §3
# [16] = system: MDA-MB-435; assay: Growth inhibition of human MDA-MB-435 cells assessed as cell growth at 10 uM incubated for 48 hrs by sulforhodamine B assay relative to control; procedure, shortened: as §1
# [17] = system: PC-3; assay: Growth inhibition of human PC-3 cells assessed as cell growth at 10 uM incubated for 48 hrs by sulforhodamine B assay relative to control; procedure, shortened: as §2
# [18] = system: MOLT-4; assay: Growth inhibition of human MOLT-4 cells assessed as cell growth at 10 uM incubated for 48 hrs by sulforhodamine B assay relative to control; procedure, shortened: as §1
# [19] = system: UACC-257; assay: Growth inhibition of human UACC-257 cells assessed as cell growth at 10 uM incubated for 48 hrs by sulforhodamine B assay relative to control; procedure, shortened: as §2
# [20] = system: ACHN; assay: Growth inhibition of human ACHN cells assessed as cell growth at 10 uM incubated for 48 hrs by sulforhodamine B assay relative to control
# Procedure, shortened: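 NCI Developmental Therapeutics Program NCI60 human tumour cell line panel, one-dose primary screen with every compound at 10 µM. Growth is expressed as % of untreated control cells (100%).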
# [21] = system: RXF 393; assay: Growth inhibition of human RXF 393 cells assessed as cell growth at 10 uM incubated for 48 hrs by sulforhodamine B assay relative to control; procedure, shortened: as §2
# [22] = system: SNB-75; assay: Growth inhibition of human SNB-75 cells assessed as cell growth at 10 uM incubated for 48 hrs by sulforhodamine B assay relative to control; procedure, shortened: as §2
# [23] = system: OVCAR-5; assay: Growth inhibition of human OVCAR-5 cells assessed as cell growth at 10 uM incubated for 48 hrs by sulforhodamine B assay relative to control; procedure, shortened: as §2
# [24] = system: Malme-3M; assay: Growth inhibition of human Malme-3M cells assessed as cell growth at 10 uM incubated for 48 hrs by sulforhodamine B assay relative to control; procedure, shortened: as §1
# [25] = system: OVCAR-3; assay: Growth inhibition of human OVCAR-3 cells assessed as cell growth at 10 uM incubated for 48 hrs by sulforhodamine B assay relative to control; procedure, shortened: as §2
# [26] = system: HCT-15; assay: Growth inhibition of human HCT-15 cells assessed as cell growth at 10 uM incubated for 48 hrs by sulforhodamine B assay relative to control; procedure, shortened: as §1
# [27] = system: SF-539; assay: Growth inhibition of human SF-539 cells assessed as cell growth at 10 uM incubated for 48 hrs by sulforhodamine B assay relative to control; procedure, shortened: as §2
# [28] = system: HCT-116; assay: Growth inhibition of human HCT-116 cells assessed as cell growth at 10 uM incubated for 48 hrs by sulforhodamine B assay relative to control; procedure, shortened: as §1
# [29] = system: IGROV-1; assay: Growth inhibition of human IGROV-1 cells assessed as cell growth at 10 uM incubated for 48 hrs by sulforhodamine B assay relative to control; procedure, shortened: as §1
# [30] = system: SF-268; assay: Growth inhibition of human SF-268 cells assessed as cell growth at 10 uM incubated for 48 hrs by sulforhodamine B assay relative to control; procedure, shortened: as §2
# [31] = system: 786-0; assay: Growth inhibition of human 786-0 cells assessed as cell growth at 10 uM incubated for 48 hrs by sulforhodamine B assay relative to control; procedure, shortened: as §3
# [32] = system: Hs-578T; assay: Growth inhibition of human Hs-578T cells assessed as cell growth at 10 uM incubated for 48 hrs by sulforhodamine B assay relative to control; procedure, shortened: as §1
# [33] = system: A549; assay: Growth inhibition of human A549/ATCC cells assessed as cell growth at 10 uM incubated for 48 hrs by sulforhodamine B assay relative to control; procedure, shortened: as §3
structure (smiles),measurement,setting,value
COc1ccc(-c2ccn(S(=O)(=O)c3ccc(OC)cc3)n2)cc1,growth at 10 µM,[1],70.9%
same,growth at 10 µM,[2],96.8%
same,growth at 10 µM,[3],79.9%
same,growth at 10 µM,[4],74%
same,growth at 10 µM,[5],118%
same,growth at 10 µM,[6],101%
same,growth at 10 µM,[7],75%
same,growth at 10 µM,[8],96.2%
same,growth at 10 µM,[9],99.4%
same,growth at 10 µM,[10],63%
same,growth at 10 µM,[11],57%
same,growth at 10 µM,[12],72%
same,growth at 10 µM,[13],72.7%
same,growth at 10 µM,[14],82.1%
same,growth at 10 µM,[15],93.9%
same,growth at 10 µM,[16],88.4%
same,growth at 10 µM,[17],65.8%
same,growth at 10 µM,[18],73.2%
same,growth at 10 µM,[19],86.2%
same,growth at 10 µM,[20],90.6%
same,growth at 10 µM,[21],88.7%
same,growth at 10 µM,[22],88.9%
same,growth at 10 µM,[23],90.2%
same,growth at 10 µM,[24],112%
same,growth at 10 µM,[25],89.3%
same,growth at 10 µM,[26],83%
same,growth at 10 µM,[27],87.3%
same,growth at 10 µM,[28],60.3%
same,growth at 10 µM,[29],91.6%
same,growth at 10 µM,[30],95.6%
same,growth at 10 µM,[31],80.2%
same,growth at 10 µM,[32],93.6%
same,growth at 10 µM,[33],88.3%
CCc1cccc(C)c1NC(=O)c1sc2nc3c(cc2c1N)C(=O)CCC3,growth at 10 µM,[1],49%
same,growth at 10 µM,[2],42%
same,growth at 10 µM,[3],-10%
same,growth at 10 µM,[4],7%
same,growth at 10 µM,[5],-58%
same,growth at 10 µM,[6],23.3%
same,growth at 10 µM,[7],4%
same,growth at 10 µM,[8],14%
same,growth at 10 µM,[9],-30%
same,growth at 10 µM,[10],28%
same,growth at 10 µM,[11],2%
same,growth at 10 µM,[12],29%
same,growth at 10 µM,[13],2%
same,growth at 10 µM,[14],23%
same,growth at 10 µM,[15],14.2%
same,growth at 10 µM,[16],-36%
same,growth at 10 µM,[17],23.3%
same,growth at 10 µM,[18],17.9%
same,growth at 10 µM,[19],49%
same,growth at 10 µM,[20],22%
same,growth at 10 µM,[21],4%
same,growth at 10 µM,[22],-2.83%
same,growth at 10 µM,[23],28%
same,growth at 10 µM,[24],48%
same,growth at 10 µM,[25],-26%
same,growth at 10 µM,[26],16%
same,growth at 10 µM,[27],-27%
same,growth at 10 µM,[28],17%
same,growth at 10 µM,[29],30%
same,growth at 10 µM,[30],38%
same,growth at 10 µM,[31],28%
same,growth at 10 µM,[32],24.8%
same,growth at 10 µM,[33],22.9%
COc1ccc(S(=O)(=O)n2ccc(-c3ccc(OC(C)C)cc3)n2)cc1,growth at 10 µM,[1],78.8%
same,growth at 10 µM,[2],100%
same,growth at 10 µM,[3],91.9%
same,growth at 10 µM,[4],84.5%
same,growth at 10 µM,[5],111%
same,growth at 10 µM,[6],126%
same,growth at 10 µM,[7],84.5%
same,growth at 10 µM,[8],93%
same,growth at 10 µM,[9],90.3%
same,growth at 10 µM,[10],67.7%
same,growth at 10 µM,[11],53.6%
same,growth at 10 µM,[12],76.4%
same,growth at 10 µM,[13],90%
same,growth at 10 µM,[14],86.3%
same,growth at 10 µM,[15],94.3%
same,growth at 10 µM,[16],94.6%
same,growth at 10 µM,[17],73.2%
same,growth at 10 µM,[18],86.9%
same,growth at 10 µM,[19],99.2%
same,growth at 10 µM,[20],95.8%
same,growth at 10 µM,[21],100%
same,growth at 10 µM,[22],96.9%
same,growth at 10 µM,[23],80.7%
same,growth at 10 µM,[24],107%
same,growth at 10 µM,[25],90.4%
same,growth at 10 µM,[26],87.6%
same,growth at 10 µM,[27],97%
same,growth at 10 µM,[28],79%
same,growth at 10 µM,[29],91%
same,growth at 10 µM,[30],100%
same,growth at 10 µM,[31],81.1%
same,growth at 10 µM,[32],95.5%
same,growth at 10 µM,[33],86%
CC1(C)CCc2cc(-c3ccn(S(=O)(=O)c4ccc(C(F)(F)F)cc4)n3)ccc2O1,growth at 10 µM,[1],75.6%
same,growth at 10 µM,[2],113%
same,growth at 10 µM,[3],90.7%
same,growth at 10 µM,[4],92.5%
same,growth at 10 µM,[5],108%
same,growth at 10 µM,[6],119%
same,growth at 10 µM,[7],92%
same,growth at 10 µM,[8],112%
same,growth at 10 µM,[9],117%
same,growth at 10 µM,[10],71.3%
same,growth at 10 µM,[11],76.8%
same,growth at 10 µM,[12],80.2%
same,growth at 10 µM,[13],87.3%
same,growth at 10 µM,[14],90.2%
same,growth at 10 µM,[15],103%
same,growth at 10 µM,[16],96.6%
same,growth at 10 µM,[17],76.6%
same,growth at 10 µM,[18],78.7%
same,growth at 10 µM,[19],86.8%
same,growth at 10 µM,[20],101%
same,growth at 10 µM,[21],84.2%
same,growth at 10 µM,[22],93.5%
same,growth at 10 µM,[23],95.7%
same,growth at 10 µM,[24],97.3%
same,growth at 10 µM,[25],104%
same,growth at 10 µM,[26],87.4%
same,growth at 10 µM,[27],94.6%
same,growth at 10 µM,[28],80.6%
same,growth at 10 µM,[29],89.3%
same,growth at 10 µM,[30],104%
same,growth at 10 µM,[31],82.5%
same,growth at 10 µM,[32],101%
same,growth at 10 µM,[33],79.8%
